Reference: publication PMC4281097 (Journal of Medicinal Chemistry, 2014)
“Also recorded” adds a separate entry of the source. Like-named read-outs stand apart in the source and are kept apart here.

Tests used:
[1] = system: ES cell lines (TC32 and TC71); assay: Cell proliferation assay in ES cell lines; format: cell-based, human; conditions: for Growth inhibition / antiproliferative activity in words: ES cell lines containing EWS-FLI1; for GI50: read-out: GI50 bound used to select compounds for the reporter assay
EWS-FLI1 [2] = biological target: T1, EWS-FLI1 (Homo sapiens, UniProt Q01543+Q01844); assay: EWS-FLI1/NR0B1 reporter luciferase assay in transfected COS7 cells; format: cell-based; conditions: COS7 cells transfected with EWS-FLI1 and NR0B1 reporter, 20 h treatment
T1 sequence (Q01844 1-264): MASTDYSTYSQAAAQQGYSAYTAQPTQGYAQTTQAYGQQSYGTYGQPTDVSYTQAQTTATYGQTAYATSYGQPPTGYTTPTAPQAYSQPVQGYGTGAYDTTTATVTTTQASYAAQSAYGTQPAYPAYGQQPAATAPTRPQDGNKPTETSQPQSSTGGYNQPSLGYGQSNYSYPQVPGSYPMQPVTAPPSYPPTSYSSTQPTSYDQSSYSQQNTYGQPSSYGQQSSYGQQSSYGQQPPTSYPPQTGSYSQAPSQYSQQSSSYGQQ
T1 sequence (Q01543 220-452): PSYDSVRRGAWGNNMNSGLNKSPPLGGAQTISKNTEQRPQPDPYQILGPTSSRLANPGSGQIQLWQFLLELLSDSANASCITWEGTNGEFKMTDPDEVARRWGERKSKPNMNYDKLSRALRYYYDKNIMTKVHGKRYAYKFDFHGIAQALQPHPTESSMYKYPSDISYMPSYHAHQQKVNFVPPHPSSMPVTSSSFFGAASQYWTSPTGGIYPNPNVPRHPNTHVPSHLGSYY
Summary of the method: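 COS7 cells (DMEM, 10% FBS) transiently co-transfected with NR0B1 luciferase reporter carrying EWS-FLI1 binding sites plus full-length EWS-FLI1 or empty pCI-neo vector. Treated 1.5 h post-transfection with test compound at 0.05, 0.15, 0.5, 1.5, 5 or 15 μM, or DMSO. Luciferase measured 20 h later. IC50 from sigmoidal dose–response fit. Quadruplicate wells, mean ± SD of a representative experiment.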

TC32 cells [3] = assay: Cell proliferation assay; format: cell-based, human; conditions: for Fold loss of growth inhibitory activity in TC32 cells compared to 2: relative to 2
PANC1 cells = assay: Cell proliferation assay; format: cell-based, human; conditions: PANC1 cells (selectivity control)
Summary of the method: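 TC71 grown in RPMI with 10% FBS and 1% HEPES; PANC1 in DMEM with 10% FBS; both at 37 °C, 5% CO2. Cells plated in colorless medium at 5000–15000 cells/well depending on line. Test compound or DMSO vehicle added the day after plating. Viable cells quantified by MTT or WST-1 after 3 days of treatment. GI50 derived by nonlinear regression.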

TC32 cells [4] = conditions: cited from earlier work
EWS-FLI1 [5] = biological target: T1, EWS-FLI1; assay: ELISA-like binding assay of biotin conjugate to immobilized recombinant EWS-FLI1
Summary of the method: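 EWS-FLI1 expressed in BL21 (1 mM IPTG, 2 h, 27 °C) and recovered from inclusion bodies. Denatured in guanidinium, Ni-chelate purified, refolded on-column by gradient out of urea, then imidazole-eluted. Wells coated overnight with 20 nM protein and blocked with 4% BSA/PBS (1 h, rt). Biotinylated test compound from DMSO stock added for 1 h. Detection used HRP-streptavidin (1:5000, 1 h, rt) and colorimetric substrate read at 405 nm.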

BSA = BSA (Bos taurus, UniProt P02769); assay: ELISA-like binding assay, immobilized BSA control; design: species or system bovine; conditions: BSA immobilized instead of EWS-FLI1
Summary of the method: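 BSA immobilized in wells in place of recombinant EWS-FLI1. Biotinylated test compound, diluted from DMSO stock in assay buffer, was incubated 1 h. Wells washed five times. Detection used HRP-streptavidin (1:5000, 1 h, room temperature) and colorimetric substrate, with absorbance at 405 nm.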

ES orthotopic xenografts = conditions: cited from earlier work
ES cells = conditions: read-out: GI50 in ES cells; several ES cells; cited from earlier work
COS7 cells = assay: Cell proliferation assay; format: cell-based, monkey; conditions: WST, 48 h
EWS-FLI1 [6] = biological target: T1, EWS-FLI1; conditions: binding to EWS-FLI1; cited from earlier work

Sequence of BSA (P02769 25-607): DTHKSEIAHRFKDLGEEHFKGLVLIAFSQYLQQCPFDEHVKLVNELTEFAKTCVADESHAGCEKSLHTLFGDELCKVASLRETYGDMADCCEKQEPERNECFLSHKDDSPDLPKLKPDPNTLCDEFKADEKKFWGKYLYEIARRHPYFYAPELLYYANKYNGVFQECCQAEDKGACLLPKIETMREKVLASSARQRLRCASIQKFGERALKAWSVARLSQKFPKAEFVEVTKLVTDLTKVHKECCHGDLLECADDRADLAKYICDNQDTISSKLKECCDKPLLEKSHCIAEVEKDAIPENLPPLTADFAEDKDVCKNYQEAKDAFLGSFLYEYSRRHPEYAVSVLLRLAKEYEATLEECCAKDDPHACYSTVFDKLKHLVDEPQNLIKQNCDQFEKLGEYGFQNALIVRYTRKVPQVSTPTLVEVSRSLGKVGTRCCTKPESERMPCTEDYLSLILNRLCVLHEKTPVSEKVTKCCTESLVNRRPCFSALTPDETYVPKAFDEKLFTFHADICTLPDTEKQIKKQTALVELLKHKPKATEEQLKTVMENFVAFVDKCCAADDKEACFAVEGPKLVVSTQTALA

O=C(CC1(O)C(=O)Nc2c(Cl)ccc(Cl)c21)c1ccc(Oc2ccccc2)cc1 (stereo not shown) [9q, 4,7-Dichloro-3-hydroxy-3-(2-oxo-2-(4-phenoxyphenyl)ethyl)indolin-2-one]
Growth inhibition / antiproliferative activity in words [1]: complete loss of activity

COc1ccc(C(=O)CC2(OC)C(=O)N(C)c3c(Cl)ccc(Cl)c32)cc1 (stereo not shown) [compound 15, 4,7-Dichloro-3-methoxy-3-(2-(4-methoxyphenyl)-2-oxoethyl)-1-methylindolin-2-one]
Growth inhibition / antiproliferative activity in words [1]: inactive; also recorded: no antiproliferative activity | Inhibition of EWS-FLI1 transcriptional activity in words (EWS-FLI1 [2]): modest inhibitory effects

O=C(CC1(O)C(=O)Nc2c(Cl)ccc(Cl)c21)c1ccc(C(F)(F)F)cc1 (stereo not shown) [9j, 4,7-Dichloro-3-hydroxy-3-(2-oxo-2-(4-(trifluoromethyl)phenyl)ethyl)indolin-2-one]
Fold loss of growth inhibitory activity in TC32 cells compared to 2 (TC32 cells [3]): 3 fold | Inhibition of PANC1 cell growth in words (PANC1 cells): inhibited PANC1 cells growth

O=C(CC1(O)C(=O)Nc2c(Cl)ccc(Cl)c21)c1ccc(Cl)cc1 (stereo not shown) [compound 1, 4,7-dichloro-3-(2-(4-chlorophenyl)-2-oxoethyl)-3-hydroxyindolin-2-one]
GI50 in TC32 cells (TC32 cells [4]; TC32 cells): 20000 nM

COc1ccc(C(=O)CC2(O)C(=O)Nc3c(Cl)ccc(Cl)c32)cn1 (stereo not shown) [compound 18, 4,7-Dichloro-3-hydroxy-3-(2-(6-methoxypyridin-3-yl)-2-oxoethyl)indolin-2-one]
Growth inhibition / antiproliferative activity in words [1]: complete loss of growth inhibition

COc1cccc(C(=O)CC2(O)C(=O)Nc3c(Cl)ccc(Cl)c32)c1 (stereo not shown) [9b, 4,7-Dichloro-3-hydroxy-3-(2-(3-methoxyphenyl)-2-oxoethyl)indolin-2-one]
Growth inhibition / antiproliferative activity in words [1]: reduced inhibition of cell growth

COc1cc(OC)cc(C(=O)CC2(O)C(=O)Nc3c(Cl)ccc(Cl)c32)c1 (stereo not shown) [9d, 4,7-Dichloro-3-(2-(3,5-dimethoxyphenyl)-2-oxoethyl)-3-hydroxyindolin-2-one]
Fold loss of growth inhibitory activity in TC32 cells compared to 2 (TC32 cells [3]): ~10 fold

COc1ccc(C(=O)CC2(O)C(=O)Nc3c(Cl)ccc(Cl)c32)cc1 (single isomer, unassigned) [S-(−) enantiomer of 2]
Fold more potent in vitro than racemic 2 (TC32 cells [4]; in vitro): 4 fold | GI50 (TC32 cells [4]; read-out: GI50 of single enantiomer, in vitro, TC32 cells): 280 nM

4,7-Dichloro-3-hydroxyl-3-(2-oxo-2-p-tolylethyl)-1,3-dihydroindol-2-one [9m]
Fold loss of growth activity / potency compared to 2 ([1]; ES cells, relative to 2): 3 fold | GI50 ([1]; ES cells): ≤ 2700 nM | Inhibition of EWS-FLI1 transcriptional activity in words (EWS-FLI1 [2]): lower than 2

4,7-Dichloro-3-(2-(4-ethoxyphenyl)-2-oxoethyl)-3-hydroxyindolin-2-one [9n]
Growth inhibition / antiproliferative activity in words [1]: complete loss of activity

COc1ccc(C(=O)CC2(OC)C(=O)Nc3c(Cl)ccc(Cl)c32)cc1 (stereo not shown) [compound 11, 4,7-Dichloro-3-methoxy-3-(2-(4-methoxyphenyl)-2-oxoethyl)indolin-2-one]
Growth inhibition / antiproliferative activity in words [1]: complete loss of inhibitory activity; also recorded: no antiproliferative activity | Inhibition of EWS-FLI1 transcriptional activity in words (EWS-FLI1 [2]): did not display any inhibition

COc1ccc(C(=O)CC2(O)C(=O)Nc3c(Cl)ccc(Cl)c32)c(OC)c1 (stereo not shown) [9c, 4,7-Dichloro-3-(2-(2,4-dimethoxyphenyl)-2-oxoethyl)-3-hydroxyindolin-2-one]
Inhibition of EWS-FLI1 transcriptional activity in words (EWS-FLI1 [2]): lower than 2

COc1ccccc1C(=O)CC1(O)C(=O)Nc2c(Cl)ccc(Cl)c21 (stereo not shown) [9a, 4,7-Dichloro-3-hydroxy-3-(2-(2-methoxyphenyl)-2-oxoethyl)indolin-2-one]
Growth inhibition / antiproliferative activity in words [1]: reduced inhibition of cell growth; also recorded: no antiproliferative activity | Inhibition of EWS-FLI1 transcriptional activity in words (EWS-FLI1 [2]): did not inhibit

COc1ccc(C(=O)CC2(O)C(=O)Nc3c(Cl)ccc(Cl)c32)c(OC)c1OC (stereo not shown) [9f, 4,7-Dichloro-3-hydroxy-3-(2-oxo-2-(2,3,4-trimethoxyphenyl)ethyl)indolin-2-one]
Fold loss of growth activity / potency compared to 2 ([1]; ES cells, relative to 2): 3 fold

Nc1ccc(C(=O)CC2(O)C(=O)Nc3c(Cl)ccc(Cl)c32)cc1 (stereo not shown) [9s, 3-[2-(4-Aminophenyl-2-oxoethyl)]-4,7-dichloro-3-hydroxyl 1,3-dihydroindol-2-one]
Growth inhibition / antiproliferative activity in words [1]: complete loss of activity

COc1ccc(C(=O)C[C@]2(O)C(=O)Nc3c(Cl)ccc(Cl)c32)cc1 [R-(+)]
In vitro activity of enantiomer in words (TC32 cells [4]; in vitro): almost inactive

COc1ccc(C(=O)/C=C2\C(=O)Nc3c(Cl)ccc(Cl)c32)cc1 [compound 10, (Z)-4,7-Dichloro-3-(2-(4-methoxyphenyl)-2-oxoethylidene)indolin-2-one]
GI50 in TC32 cells (TC32 cells [3]): 1000 nM

4,7-Dichloro-3-methoxy-3-(2-(4-methoxyphenyl)-2-oxoethyl)indolin-2-one [14a]
GI50 ([1]; ES cells): ≤ 2700 nM | Inhibition of EWS-FLI1 transcriptional activity in words (EWS-FLI1 [2]): modest inhibitory effects | Fold loss of growth inhibitory activity in TC32 cells compared to 2 (TC32 cells [3]): 2 fold

COc1ccc(C(=O)CC2(O)C(=O)N(c3ccccc3)c3c(Cl)ccc(Cl)c32)cc1 (stereo not shown) [14b, 4,7-Dichloro-3-hydroxy-3-(2-(4-methoxyphenyl)-2-oxoethyl)-1-phenylindolin-2-one]
Growth inhibition / antiproliferative activity in words [1]: complete loss of activity

CC(C)Oc1ccc(C(=O)CC2(O)C(=O)Nc3c(Cl)ccc(Cl)c32)cc1 (stereo not shown) [9p, 4,7-Dichloro-3-hydroxy-3-(2-(4-isopropoxyphenyl)-2-oxoethyl)indolin-2-one]
Growth inhibition / antiproliferative activity in words [1]: complete loss of activity

CN(C)c1ccc(C(=O)CC2(O)C(=O)Nc3c(Cl)ccc(Cl)c32)cc1 (stereo not shown) [9u, 4,7-Dichloro-3-(2-(4-(dimethylamino)phenyl)-2-oxoethyl)-3-hydroxyindolin-2-one]
Fold increase in potency compared to 2 ([1]; ES cells, relative to 2): over 3 fold | GI50 in TC32 cells (TC32 cells [3]): 260 nM

COc1cccc(C(=O)CC2(O)C(=O)Nc3c(Cl)ccc(Cl)c32)c1OC (stereo not shown) [9e, 4,7-Dichloro-3-(2-(2,3-dimethoxyphenyl)-2-oxoethyl)-3-hydroxyindolin-2-one]
Growth inhibition / antiproliferative activity in words [1]: reduced inhibition of cell growth

COc1ccc(C(=O)CC2(O)C(=O)Nc3c(OC)ccc(OC)c32)cc1 (stereo not shown) [6e, 3-Hydroxy-4,7-dimethoxy-3-(2-(4-methoxyphenyl)-2-oxoethyl)indolin-2-one]
GI50 in TC32 cells (TC32 cells [3]): 1000 nM

CN(C(=O)CCCCCNC(=O)CCCC[C@H]1SCC2NC(=O)NC21)c1ccc(C(=O)CC2(O)C(=O)Nc3c(Cl)ccc(Cl)c32)cc1 (stereo partly drawn) [compound 24, N-(4-(2-(4,7-Dichloro-3-hydroxy-2-oxoindolin-3-yl)acetyl)phenyl)-N-methyl-6-(5-((4R)-2-oxohexahydro-1H-thieno[3,4-d]imidazol-4-yl)pentanamido)hexanamide]
Concentration at which binding saturation was reached (EWS-FLI1 [5]): 20 µM | Binding to immobilized BSA in words (BSA): No binding was detected

COc1ccc(C(=O)CC2(O)C(=O)Nc3c(Cl)ccc(Cl)c32)cc1 (stereo not shown) [compound 2, YK-4-279]
GI50 in TC32 cells (TC32 cells [4]; TC32 cells): 900 nM | Growth of ES orthotopic xenografts in words (ES orthotopic xenografts): reduces the growth | GI50 (ES cells): 500 to 2000 nM | Cytotoxicity / effect on COS7 cell proliferation in words (COS7 cells): negligible effect | Kd (EWS-FLI1 [6]): 9480 nM
